Measurements from different studies.
Lines come from different studies, so protocols differ.
Target: Tyrosine-protein kinase HCK (HCK, Homo sapiens, UniProt P08631)

Cn1cc(-c2cccc(N3CCc4c(sc5c4CC(C)(C)C5)C3=O)c2CO)cc(Nc2ccncn2)c1=O gave an inhibition of 6% (enzyme activity; inhibitor; 1 µM).
O=c1[nH]c2ccccc2n1C1CCN(Cc2ccc(-c3[nH]c4cc5ncnc5cc4nc3-c3ccccc3)cc2)CC1 gave a remaining signal of 99.6% (cell-free assay; 0.5 µM).
COc1ncccc1-c1cnn2ccc(N3CCN(C(=O)OC(C)C)CC3)nc12 has a remaining binding of 60% (binding; competition with immobilised ligand; 1 µM).
N#CC1(c2ccccn2)CCN(Cc2cc(C(=O)O)c(=O)n3ccccc23)CC1 has a remaining binding of 100% (cell-free assay; competition with immobilised ligand; 1 µM).
With CC(C)(C)c1cc(C=C(C#N)C#N)cc(Br)c1O the remaining activity was 66.1% (enzyme activity; inhibitor; 0.5 µM).
The remaining binding of Cc1nn(C)cc1-c1nc2c(N3CCN(Cc4ccc(Cl)cc4)CC3)c(Cl)cnc2[nH]1 is reported as 100% (binding; competition with immobilised ligand; 1 µM).
Cn1cncc1[C@@](O)(COc1ccc(C#N)cc1-c1ccc(OC(F)(F)F)cc1)c1ccc(C#N)cc1 gave a remaining binding of 100% (cell-free assay; competition with immobilised ligand; 1 µM).
The inhibition of COc1cc(Nc2ncc(F)c(Nc3ccc4c(n3)NC(=O)C(C)(C)O4)n2)cc(OC)c1OC is reported as 98% (binding; competition with immobilised ligand; 10 µM).
For Cn1cc(-c2cc(F)cc(N3CCn4c(cc5c4CCCC5)C3=O)c2CO)cc(Nc2ccc(N3CCN(C4COC4)CC3)cn2)c1=O, the inhibition was 9% (enzyme activity; inhibitor; 0.1 µM).
For Nc1ncc(-c2nc(N3CCOCC3)nc(N3CCOCC3)n2)c(C(F)F)n1, the remaining binding was 77% (binding; competition with immobilised ligand; 10 µM).
